Reference: ChEMBL document CHEMBL3091303, “1,3-Dialkyl-substituted tetrahydropyrimido[1,2-f]purine-2,4-diones as multiple target drugs for the potential treatment of neurodegenerative diseases” (Bioorg Med Chem, 2013)

Columns and labels:
[1] = molecular target: T1, Amine oxidase [flavin-containing] B (Homo sapiens, UniProt P27338); experiment: Inhibition of human MAO-B
T1 sequence (P27338 whole entry): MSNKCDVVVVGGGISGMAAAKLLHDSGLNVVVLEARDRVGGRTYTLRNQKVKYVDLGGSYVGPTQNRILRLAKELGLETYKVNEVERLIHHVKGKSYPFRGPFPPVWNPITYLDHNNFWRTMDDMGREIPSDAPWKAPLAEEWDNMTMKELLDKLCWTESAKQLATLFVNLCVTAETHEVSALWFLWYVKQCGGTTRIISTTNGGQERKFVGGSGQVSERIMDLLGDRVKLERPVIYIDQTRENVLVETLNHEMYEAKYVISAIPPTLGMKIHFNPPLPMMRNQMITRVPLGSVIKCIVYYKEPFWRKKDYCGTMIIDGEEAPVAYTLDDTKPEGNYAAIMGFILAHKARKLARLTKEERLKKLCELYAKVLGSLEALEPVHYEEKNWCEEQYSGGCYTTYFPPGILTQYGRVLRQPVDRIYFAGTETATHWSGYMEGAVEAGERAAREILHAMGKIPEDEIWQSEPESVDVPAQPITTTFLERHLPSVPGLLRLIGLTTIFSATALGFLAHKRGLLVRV

[2] = molecular target: T2, Amine oxidase [flavin-containing] A (Homo sapiens, UniProt P21397); experiment: Inhibition of human MAO-A
T2 sequence (P21397 whole entry): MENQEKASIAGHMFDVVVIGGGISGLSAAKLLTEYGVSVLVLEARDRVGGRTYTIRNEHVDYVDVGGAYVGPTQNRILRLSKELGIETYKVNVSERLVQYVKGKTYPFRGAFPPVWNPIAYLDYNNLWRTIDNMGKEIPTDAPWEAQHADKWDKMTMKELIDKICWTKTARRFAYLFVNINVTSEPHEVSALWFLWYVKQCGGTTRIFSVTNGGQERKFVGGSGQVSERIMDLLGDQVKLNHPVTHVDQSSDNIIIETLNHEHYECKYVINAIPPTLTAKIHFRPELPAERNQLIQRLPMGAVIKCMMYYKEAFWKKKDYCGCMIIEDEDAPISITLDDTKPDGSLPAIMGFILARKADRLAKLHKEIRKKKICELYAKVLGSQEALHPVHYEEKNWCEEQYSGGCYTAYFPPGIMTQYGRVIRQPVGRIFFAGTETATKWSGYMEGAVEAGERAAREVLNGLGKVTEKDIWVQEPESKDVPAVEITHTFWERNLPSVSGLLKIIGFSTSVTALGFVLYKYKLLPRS
In short: (§1)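 Human MAO-A and MAO-B inhibition, screened first at a test concentration of 10 µM.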

[3] = molecular target: T3, MAO-A (amine oxidase [flavin-containing] A) (Homo sapiens, UniProt P21397); experiment: Inhibition of human MAO-A at 10 uM relative to control; in short: as §1
T3 sequence (P21397 whole entry): T2 sequence (P21397 whole entry)

Adenosine receptor A3 [4] = molecular target: T4, Adenosine receptor A3 (Homo sapiens, UniProt P0DMS8); experiment: Displacement of [3H]PSB-11 from human adenosine A3 receptor expressed in CHO cells; format: cell-based
T4 sequence (P0DMS8 whole entry): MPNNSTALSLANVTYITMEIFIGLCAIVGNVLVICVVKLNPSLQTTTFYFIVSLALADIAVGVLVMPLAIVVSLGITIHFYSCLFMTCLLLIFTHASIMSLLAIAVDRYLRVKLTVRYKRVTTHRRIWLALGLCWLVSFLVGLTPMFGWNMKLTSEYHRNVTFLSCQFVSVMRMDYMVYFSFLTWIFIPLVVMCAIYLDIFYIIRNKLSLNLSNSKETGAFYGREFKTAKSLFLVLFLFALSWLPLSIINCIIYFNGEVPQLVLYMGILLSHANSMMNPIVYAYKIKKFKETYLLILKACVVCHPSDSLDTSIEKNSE

[5] = molecular target: T5, Adenosine receptor A2b (Homo sapiens) (UniProt P29275); experiment: Displacement of [3H]PSB-603 from human adenosine A2B receptor relative to control; design: concentration or dose not given beside the values; settings: concentration not given here
T5 sequence (whole entry): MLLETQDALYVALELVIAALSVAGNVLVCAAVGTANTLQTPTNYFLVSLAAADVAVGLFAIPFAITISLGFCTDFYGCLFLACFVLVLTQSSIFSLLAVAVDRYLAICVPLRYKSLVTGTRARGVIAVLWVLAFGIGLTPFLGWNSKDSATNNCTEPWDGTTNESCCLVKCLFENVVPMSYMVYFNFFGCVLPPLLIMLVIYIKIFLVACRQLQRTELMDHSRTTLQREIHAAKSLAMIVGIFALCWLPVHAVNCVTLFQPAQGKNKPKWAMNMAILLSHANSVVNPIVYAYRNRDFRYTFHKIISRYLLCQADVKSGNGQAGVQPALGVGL

Adenosine receptor A2a [6] = molecular target: T6, Adenosine receptor A2a (Rattus norvegicus, UniProt P30543); experiment: Displacement of [3H]MSX-2 from adenosine A2A receptor in rat brain striatum; format: tissue-based
Adenosine receptor A2b = molecular target: T7, Adenosine receptor A2b (Homo sapiens, UniProt P29275); experiment: Displacement of [3H]PSB-603 from human adenosine A2B receptor
T7 sequence (P29275 whole entry): T5 sequence (whole entry)

Adenosine receptor A1 [7] = molecular target: T8, Adenosine receptor A1 (Homo sapiens, UniProt P30542); experiment: Displacement of [3H]CCPA from human adenosine A1 receptor expressed in CHO cells; format: cell-based
T8 sequence (P30542 whole entry): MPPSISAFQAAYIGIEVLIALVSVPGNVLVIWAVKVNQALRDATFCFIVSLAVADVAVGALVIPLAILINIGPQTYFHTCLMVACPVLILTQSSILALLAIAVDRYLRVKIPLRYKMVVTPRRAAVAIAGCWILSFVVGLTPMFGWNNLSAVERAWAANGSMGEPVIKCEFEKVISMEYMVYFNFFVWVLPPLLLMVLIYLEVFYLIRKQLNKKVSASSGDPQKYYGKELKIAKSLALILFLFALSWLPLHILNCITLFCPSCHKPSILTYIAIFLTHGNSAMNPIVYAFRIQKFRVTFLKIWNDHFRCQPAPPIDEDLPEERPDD
In short: (§2)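 Radioligand binding to human receptors recombinantly expressed in Chinese hamster ovary (CHO) cells. Results are Ki, or % inhibition of radioligand binding at the indicated concentration.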

Adenosine receptor A1 [8] = molecular target: T9, Adenosine receptor A1 (Rattus norvegicus, UniProt P25099); experiment: Displacement of [3H]CCPA from adenosine A1 receptor in rat brain cortex; format: tissue-based
T9 sequence (P25099 whole entry): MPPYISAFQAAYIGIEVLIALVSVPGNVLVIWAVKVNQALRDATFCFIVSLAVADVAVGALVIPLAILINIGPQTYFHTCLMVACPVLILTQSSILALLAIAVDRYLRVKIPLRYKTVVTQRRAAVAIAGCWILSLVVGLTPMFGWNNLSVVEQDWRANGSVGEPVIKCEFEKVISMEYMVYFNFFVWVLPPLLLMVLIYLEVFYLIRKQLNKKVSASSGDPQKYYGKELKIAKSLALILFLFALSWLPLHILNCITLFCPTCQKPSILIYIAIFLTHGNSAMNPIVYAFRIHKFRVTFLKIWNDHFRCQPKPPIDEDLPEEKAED
In short: (§3)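 Radioligand binding to rat A1 receptors in rat brain cortical membrane preparations. Values are given as Ki, or as % inhibition of radioligand binding at the indicated concentration.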

[9] = molecular target: T10, Adenosine receptor A1 (Homo sapiens) (UniProt P30542); experiment: Displacement of [3H]CCPA from human adenosine A1 receptor expressed in CHO cells relative to control; format: cell-based; settings: concentration not given here; in short: as §2
T10 sequence (whole entry): T8 sequence (P30542 whole entry)

Adenosine receptor A2a [10] = molecular target: T11, Adenosine receptor A2a (Homo sapiens, UniProt P29274); experiment: Displacement of [3H]MSX-2 from human adenosine A2A receptor expressed in CHO cells; format: cell-based; in short: as §2
[11] = molecular target: T12, MAO-B (amine oxidase [flavin-containing] B) (Homo sapiens, UniProt P27338); experiment: Inhibition of human MAO-B at 10 uM relative to control; in short: as §1
T12 sequence (P27338 whole entry): T1 sequence (P27338 whole entry)

[12] = Ratio of Ki for human adenosine A1 receptor to Ki for adenosine A1 receptor in rat brain cortex; format: tissue-based
[13] = molecular target: T13, Adenosine receptor A3 (Homo sapiens) (UniProt P0DMS8); experiment: Displacement of [3H]PSB-11 from human adenosine A3 receptor expressed in CHO cells relative to control; format: cell-based; design: concentration or dose not given beside the values; settings: concentration not given here
T13 sequence (whole entry): T4 sequence (P0DMS8 whole entry)

[14] = molecular target: Adenosine receptor A2a (Rattus norvegicus) (UniProt P30543); experiment: Displacement of [3H]MSX-2 from adenosine A2A receptor in rat brain striatum relative to control; format: tissue-based; design: concentration or dose not given beside the values; settings: concentration not given here
In short: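 Radioligand binding to rat A2A receptors in rat brain striatal membrane preparations, reported as % inhibition of radioligand binding at the indicated concentration.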

[15] = molecular target: T14, Adenosine receptor A1 (Rattus norvegicus) (UniProt P25099); experiment: Displacement of [3H]CCPA from adenosine A1 receptor in rat brain cortex relative to control; format: tissue-based; design: concentration or dose not given beside the values; settings: concentration not given here; in short: as §3
T14 sequence (whole entry): T9 sequence (P25099 whole entry)

Adenosine receptor A2a [16] = molecular target: T11, Adenosine receptor A2a; experiment: Binding affinity to human adenosine A2A receptor
Adenosine receptor A3 [17] = molecular target: T15, Adenosine receptor A3 (Rattus norvegicus, UniProt P28647); experiment: Binding affinity to rat adenosine A3 receptor
T15 sequence (P28647 whole entry): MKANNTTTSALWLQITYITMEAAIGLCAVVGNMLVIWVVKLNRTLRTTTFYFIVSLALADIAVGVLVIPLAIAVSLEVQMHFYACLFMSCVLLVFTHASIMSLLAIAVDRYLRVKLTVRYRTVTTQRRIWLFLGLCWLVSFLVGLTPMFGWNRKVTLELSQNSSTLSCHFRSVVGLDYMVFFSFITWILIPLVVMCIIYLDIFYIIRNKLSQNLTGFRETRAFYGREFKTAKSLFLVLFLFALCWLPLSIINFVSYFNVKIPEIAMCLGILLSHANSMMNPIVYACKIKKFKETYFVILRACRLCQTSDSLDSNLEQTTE

Adenosine receptor A2a [18] = molecular target: T6, Adenosine receptor A2a; experiment: Binding affinity to rat adenosine A2A receptor
Adenosine receptor A1 [19] = molecular target: T9, Adenosine receptor A1; experiment: Binding affinity to rat adenosine A1 receptor
Rattus norvegicus = organism: Rattus norvegicus; experiment: Selectivity ratio of Ki for adenosine A2A receptor in rat brain striatum to Ki for adenosine A1 receptor in rat brain cortex; format: tissue-based
[20] = test system: Adenosine receptor A1/A2A (Homo sapiens); experiment: Selectivity ratio of Ki for human adenosine A1 receptor to Ki for human adenosine A2A receptor

T6 sequence (P30543 whole entry): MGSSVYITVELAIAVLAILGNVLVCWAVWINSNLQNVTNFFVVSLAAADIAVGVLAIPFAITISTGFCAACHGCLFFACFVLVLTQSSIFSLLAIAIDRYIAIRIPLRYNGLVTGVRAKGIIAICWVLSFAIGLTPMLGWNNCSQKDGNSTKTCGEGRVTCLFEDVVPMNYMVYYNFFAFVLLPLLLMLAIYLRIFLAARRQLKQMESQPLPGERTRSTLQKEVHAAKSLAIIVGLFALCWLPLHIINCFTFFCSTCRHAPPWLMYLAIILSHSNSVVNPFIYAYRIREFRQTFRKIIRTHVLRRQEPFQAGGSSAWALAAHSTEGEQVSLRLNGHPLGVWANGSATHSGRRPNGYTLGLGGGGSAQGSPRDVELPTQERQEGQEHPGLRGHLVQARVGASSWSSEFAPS
T11 sequence (P29274 whole entry): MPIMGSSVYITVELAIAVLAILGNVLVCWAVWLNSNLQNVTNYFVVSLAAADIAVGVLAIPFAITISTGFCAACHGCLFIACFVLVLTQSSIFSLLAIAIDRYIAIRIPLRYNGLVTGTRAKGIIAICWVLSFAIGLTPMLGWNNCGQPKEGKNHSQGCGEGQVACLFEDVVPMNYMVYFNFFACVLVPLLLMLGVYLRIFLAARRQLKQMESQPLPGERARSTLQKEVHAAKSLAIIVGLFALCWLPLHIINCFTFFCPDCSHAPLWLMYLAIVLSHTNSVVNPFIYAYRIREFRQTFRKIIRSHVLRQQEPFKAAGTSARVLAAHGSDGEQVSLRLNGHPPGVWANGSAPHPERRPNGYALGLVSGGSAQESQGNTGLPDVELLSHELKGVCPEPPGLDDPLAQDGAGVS
Sequence of Adenosine receptor A2a (Rattus norvegicus) (P30543 whole entry): as the sequence (P30543 whole entry) above

SMILES | IC50 [1] [µM] | IC50 [2] [µM] | inhibition at 10 µM [3] [%] | Ki (Adenosine receptor A3 [4]) [µM] | inhibition [5] [%] | Ki (Adenosine receptor A2a [6]) [µM] | Ki (Adenosine receptor A2b) [µM] | Ki (Adenosine receptor A1 [7]) [µM] | Ki (Adenosine receptor A1 [8]) [µM] | inhibition [9] [%] | Ki (Adenosine receptor A2a [10]) [µM] | inhibition at 10 µM [11] [%] | inhibition [13] [%] | inhibition [15] [%] | other results
Cn1c(=O)c2c(nc3n2CCCN3Cc2cccc(Cl)c2)n(C)c1=O | 0.344 | > 10 | 2 | 15.2 | 10 | 0.802 | > 1 | > 10 | 0.432 | 21 | 2.03 |  |  |  | 
C#CCn1c(=O)c2c(nc3n2CCCN3c2cccc(OC)c2)n(C)c1=O | > 10 |  |  | > 1 | 8 | 3.03 | > 1 | 9.49 | 0.469 |  |  | 36 | 20 |  | Ratio Ki [12]: > 10
Cn1c(=O)c2c(nc3n2CCCN3CC(=O)N2CCN(c3ccc(Cl)cc3)CC2)n(C)c1=O | 2.2 | > 10 | 13 | > 1 | -7 | > 10 | > 1 |  | > 1.5 |  |  | 60 | 24 | 0 | inhibition [14]: 39%
C#CCn1c(=O)c2c(nc(/C=C/c3cccc(OC)c3)n2C)n(CCCO)c1=O |  |  |  |  |  |  |  |  |  |  | 0.00538 |  |  |  | Ki (Adenosine receptor A2a [16]): 0.00538 µM
C#CCn1c(=O)c2c(ncn2C)n(C)c1=O | > 10 | > 10 | 3 | > 10 |  | 5.6 |  |  | 11 |  |  |  |  |  | Ki (Adenosine receptor A3 [17]): > 10 µM; Ki (Adenosine receptor A2a [18]): 5.6 µM; Ki (Adenosine receptor A1 [19]): 11 µM
C#CCn1c(=O)c2c(nc3n2CCCN3CCc2ccccc2)n(C)c1=O | > 10 |  |  | > 1 | 3 | 0.827 | > 1 | 11.6 | 0.632 |  | 1.2 | 2 | 10 |  | Ratio Ki [12]: 18
Cn1c(=O)c2c(nc3n2CCCN3Cc2ccc(Cl)cc2)n(C)c1=O | 0.218 | > 10 | 14 | > 10 | 1 | 7.23 | > 1 | > 10 | > 25 | 29 |  |  | 36 | 27 | 
C#CCn1c(=O)c2c(nc3n2CCCN3c2cccc(Br)c2)n(C)c1=O | 10 |  |  | > 10 |  | 0.932 | 3.86 | > 10 | 0.313 | 21 | 0.284 | 46 | 34 |  | Ratio Ki (Rattus norvegicus): 3; Ratio Ki [20]: > 35
Cn1c(=O)c2c(nc3n2CCCN3c2ccc(Cl)cc2)n(C)c1=O | 10 | > 10 | 6 | > 10 | 10 | 1.21 | > 1 | 10 | ≥ 25 | 30 |  | 6 | 15 | 47 | 
